pIC50: −log10 of the molar value. Calls of active or inactive are those of the source. The rule behind the calls is not given here.
Key:
THP-1 [1] = assay: Antiinflammatory activity in LPS-induced human THP-1 cells assessed as reduction in TNFalpha release at 10 uM peincubated for 1 hr followed by LPS stimulation and measured after 24 hrs by EIA; assay type: functional, cell-based; conditions: time 25.0 hrs
In short: (§1)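 THP-1 cells grown in RPMI 1640 with 10% FCS, penicillin and streptomycin at 37 °C, 5% CO2, then plated overnight at 4×10⁴ cells/well. Test compound added 1 h before 100 ng/ml E. coli O111:B4 LPS; 24 h incubation. Untreated and LPS-only controls. […]; cytokine read by EIA at 450 nm against a standard curve. At least triplicate.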

Homo sapiens [2] = species on record: Homo sapiens; assay: Reversible inhibition of recombinant human BChE assessed as residual activity at 0.1 times IC50 using butyrylthiocholine iodide as substrate preincubated for 30 mins followed by 100-fold dilution in presence of substrate and measured after 15 mins by Ellman's method relative to control; conditions: time 45.0 min
THP-1 [3] = assay: Antiinflammatory activity in LPS-induced human THP-1 cells assessed as reduction in nitric oxide release at 10 uM peincubated for 1 hr followed by LPS stimulation and measured after 24 hrs by ELISA; assay type: functional, cell-based; conditions: time 25.0 hrs
In short: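 THP-1 cells plated overnight at 4×10⁴ cells/well, given test compound 1 h before 100 ng/ml LPS (E. coli O111:B4), then incubated 24 h. Cell-free supernatants stored at −20 °C, then NO measured by ELISA kit (sensitivity 1,12 […]) from a standard curve. Untreated cells as negative control, LPS-only as positive control. At least triplicate.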

THP-1 [4] = assay: Antiinflammatory activity in LPS-induced human THP-1 cells assessed as reduction in IL1beta release at 10 uM peincubated for 1 hr followed by LPS stimulation and measured after 24 hrs by EIA; assay type: functional, cell-based; conditions: time 25.0 hrs; in short: as §1
Homo sapiens [5] = species on record: Homo sapiens; assay: Reversible inhibition of recombinant human BChE assessed as residual activity at IC50 using butyrylthiocholine iodide as substrate preincubated for 30 mins followed by 100-fold dilution in presence of substrate and measured after 15 mins by Ellman's method relative to control; conditions: time 45.0 min
THP-1 [6] = assay: Antiinflammatory activity in LPS-induced human THP-1 cells assessed as reduction in IL6 release at 10 uM peincubated for 1 hr followed by LPS stimulation and measured after 24 hrs by EIA; assay type: functional, cell-based; conditions: time 25.0 hrs; in short: as §1
[7] = target: Cholinesterase (Equus caballus) (UniProt P81908); assay: Inhibition of equine serum BChE at 100 uM using butyrylthiocholine iodide as substrate preincubated for 10 mins followed by substrate addition and measured for 10 mins by Ellman's method relative to control; conditions: time 20.0 min
Cholinesterase (Equus caballus), sequence (P81908 whole entry): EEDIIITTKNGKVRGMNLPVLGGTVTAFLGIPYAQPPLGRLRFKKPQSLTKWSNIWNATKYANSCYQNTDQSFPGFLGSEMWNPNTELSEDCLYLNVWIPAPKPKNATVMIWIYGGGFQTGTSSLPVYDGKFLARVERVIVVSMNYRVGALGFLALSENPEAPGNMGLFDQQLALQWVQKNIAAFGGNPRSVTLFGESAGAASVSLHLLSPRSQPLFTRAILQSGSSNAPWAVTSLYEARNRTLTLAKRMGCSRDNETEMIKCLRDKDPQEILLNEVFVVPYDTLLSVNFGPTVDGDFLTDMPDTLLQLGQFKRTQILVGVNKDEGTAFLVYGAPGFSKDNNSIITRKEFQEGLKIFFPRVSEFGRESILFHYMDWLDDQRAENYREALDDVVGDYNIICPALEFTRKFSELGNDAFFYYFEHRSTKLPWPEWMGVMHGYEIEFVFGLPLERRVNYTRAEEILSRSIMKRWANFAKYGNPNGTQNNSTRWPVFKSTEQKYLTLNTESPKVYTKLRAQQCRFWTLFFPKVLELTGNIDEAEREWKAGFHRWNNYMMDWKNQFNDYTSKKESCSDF
In short: (§2)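 Ellman single-concentration screen in 50 mM Tris-HCl pH 8.0 with DTNB (6.8 mM stock) and 1% DMSO. Enzyme solution 0.4 U/mL AChE or 0.8 U/mL BChE. Compound and enzyme preincubated 10 min at 25 °C, then ATI (10 mM stock) or BTI (30 mM stock) added. A412 followed for 10 min, blank-subtracted, % inhibition versus no-compound control. Triplicate.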

[8] = Cytotoxicity against mouse 3T3 cells assessed as cell viability at 1 uM measured after 24 hrs by MTT assay relative to control; assay type: cell-based; conditions: read-out: Activity
In short: (§3)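 3T3 fibroblasts (ATCC CCL92) grown as adherent monolayers in DMEM with 10% inactivated FBS, 2 mM L-glutamine and penicillin/streptomycin at 37 °C, 5% CO2. Cells exposed to compounds for 24 h. MTT added for 4 h, formazan dissolved in SDS for 24 h, OD read at 570 nm. Viability given as % of untreated OD; at least triplicate, mean ± SD.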

[9] = Induction of apoptosis in mouse 3T3 cells assessed as early apoptotic cells at 10 uM measured after 24 hrs by Annexin V-FITC/propidium iodide staining based flow cytometry (Rvb <= 0.97%); assay type: cell-based; conditions: 3t3, 24 h
In short: (§4)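 3T3 fibroblasts exposed to compound for 24 h, with untreated cells as negative control. Cells trypsinized, PBS-washed, stained with Annexin V-FITC and PI by kit protocol, then analysed by flow cytometry. Populations: live (Annexin−/PI−), early apoptotic (Annexin+/PI−), late apoptotic (Annexin+/PI+) and dead (Annexin−/PI+). Percentages given as mean ± SD.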

[10] = target: Acetylcholinesterase (Electrophorus electricus) (UniProt O42275); assay: Inhibition of electric eel AChE at 100 uM using acetylthiocholine iodide as substrate preincubated for 10 mins followed by substrate addition and measured for 10 mins by Ellman's method relative to control; conditions: time 20.0 min; in short: as §2
Acetylcholinesterase (Electrophorus electricus), sequence (O42275 24-633 limits assumed): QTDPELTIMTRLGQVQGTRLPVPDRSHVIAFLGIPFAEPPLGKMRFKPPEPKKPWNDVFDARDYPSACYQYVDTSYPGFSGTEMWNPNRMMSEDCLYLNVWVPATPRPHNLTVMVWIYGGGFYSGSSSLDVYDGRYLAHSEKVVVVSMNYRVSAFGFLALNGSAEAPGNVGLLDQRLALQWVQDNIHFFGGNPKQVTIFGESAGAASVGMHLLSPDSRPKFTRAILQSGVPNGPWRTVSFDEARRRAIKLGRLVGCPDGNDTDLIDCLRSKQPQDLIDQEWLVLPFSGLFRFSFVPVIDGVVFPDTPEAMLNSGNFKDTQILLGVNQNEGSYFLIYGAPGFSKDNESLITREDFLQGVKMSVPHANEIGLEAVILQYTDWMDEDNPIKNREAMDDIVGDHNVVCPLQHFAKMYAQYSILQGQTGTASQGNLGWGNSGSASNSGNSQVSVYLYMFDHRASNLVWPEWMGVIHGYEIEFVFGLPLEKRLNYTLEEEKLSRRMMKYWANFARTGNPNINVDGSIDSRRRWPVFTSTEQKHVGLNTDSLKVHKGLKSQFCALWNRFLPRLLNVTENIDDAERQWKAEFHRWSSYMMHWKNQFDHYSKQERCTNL

[11] = Cytotoxicity against mouse 3T3 cells assessed as cell viability at 0.1 uM measured after 24 hrs by MTT assay relative to control; assay type: cell-based; conditions: read-out: Activity; in short: as §3
[12] = Induction of apoptosis in mouse 3T3 cells assessed as viable cells at 10 uM measured after 24 hrs by Annexin V-FITC/propidium iodide staining based flow cytometry (reference value: 98.83 to 99%); assay type: cell-based; conditions: read-out: Activity; in short: as §4
Cholinesterase [13] = target: Cholinesterase (Homo sapiens, UniProt P06276); assay: Inhibition of recombinant human BChE using butyrylthiocholine iodide as substrate preincubated for 10 mins followed by substrate addition and measured for 10 mins by Ellman's method
Cholinesterase (Homo sapiens, UniProt P06276), sequence (P06276 whole entry): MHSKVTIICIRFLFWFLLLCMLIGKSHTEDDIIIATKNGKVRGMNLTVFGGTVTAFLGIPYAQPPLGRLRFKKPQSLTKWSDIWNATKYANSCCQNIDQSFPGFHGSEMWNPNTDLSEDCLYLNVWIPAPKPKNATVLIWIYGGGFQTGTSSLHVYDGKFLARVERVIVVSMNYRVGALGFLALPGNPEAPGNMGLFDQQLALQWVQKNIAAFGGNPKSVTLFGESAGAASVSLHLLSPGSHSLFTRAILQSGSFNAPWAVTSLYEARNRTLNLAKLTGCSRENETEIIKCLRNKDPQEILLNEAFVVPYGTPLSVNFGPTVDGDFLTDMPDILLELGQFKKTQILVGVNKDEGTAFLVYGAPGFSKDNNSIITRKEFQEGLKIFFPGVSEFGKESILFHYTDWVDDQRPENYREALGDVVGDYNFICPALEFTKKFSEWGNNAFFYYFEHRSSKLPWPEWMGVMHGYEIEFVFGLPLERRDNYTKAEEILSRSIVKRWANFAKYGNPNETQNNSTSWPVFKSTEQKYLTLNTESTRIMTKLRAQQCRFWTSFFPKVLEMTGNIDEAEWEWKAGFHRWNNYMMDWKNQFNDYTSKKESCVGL
In short: (§5)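 BChE (0.8 U/mL solution) preincubated with inhibitor 10 min at 25 °C in Tris-HCl pH 8.0 with DTNB and 1% DMSO, then BTI (30 mM stock) added. A412 read over 10 min, blank-corrected. IC50 from log[inhibitor] versus % inhibition. Triplicate, mean ± SD.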

[14] = Cytotoxicity against mouse 3T3 cells assessed as cell viability at 10 uM measured after 24 hrs by MTT assay relative to control; assay type: cell-based; conditions: read-out: Activity; in short: as §3
[15] = Induction of apoptosis in mouse 3T3 cells assessed as necrotic cells at 10 uM measured after 24 hrs by Annexin V-FITC/propidium iodide staining based flow cytometry (reference value: 0%); assay type: cell-based; conditions: 3t3, 24 h; in short: as §4
[16] = Induction of apoptosis in mouse 3T3 cells assessed as late apoptotic cells at 10 uM measured after 24 hrs by Annexin V-FITC/propidium iodide staining based flow cytometry (reference value: 0.1 to 0.13%); assay type: cell-based; conditions: 3t3, 24 h; in short: as §4
Cholinesterase [17] = target: Cholinesterase (Equus caballus, UniProt P81908); assay: Inhibition of equine serum BChE using butyrylthiocholine iodide as substrate preincubated for 10 mins followed by substrate addition and measured for 10 mins by Ellman's method; in short: as §5
Cholinesterase (Equus caballus, UniProt P81908), sequence (P81908 whole entry): as the sequence (P81908 whole entry) above

[18] = Antioxidant activity assessed as trolox equivalent of AAPH radical scavenging activity at 10 uM measured every min for 90 mins by ORAC-FL assay; assay type: functional
In short: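 ORAC-FL in 75 mM phosphate buffer pH 7.4. Sample and fluorescein (150 nM final) preincubated 15 min at 37 °C, then AAPH (12 mM final) added. Fluorescence (ex 485/em 535 nm) read each minute for 90 min. Net AUC after blank subtraction, converted to Trolox equivalents from a Trolox curve (0.5–8, final; Trolox = 1). Duplicate wells, three independent assays.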

[19] = target: Amyloid-beta precursor protein (Homo sapiens) (UniProt P05067); assay: Inhibition of amyloid beta (1 to 42) (unknown origin) self-induced aggregation at 50 uM by Thioflavin T based fluorometric assay relative to control
Amyloid-beta precursor protein (Homo sapiens), sequence (P05067 whole entry): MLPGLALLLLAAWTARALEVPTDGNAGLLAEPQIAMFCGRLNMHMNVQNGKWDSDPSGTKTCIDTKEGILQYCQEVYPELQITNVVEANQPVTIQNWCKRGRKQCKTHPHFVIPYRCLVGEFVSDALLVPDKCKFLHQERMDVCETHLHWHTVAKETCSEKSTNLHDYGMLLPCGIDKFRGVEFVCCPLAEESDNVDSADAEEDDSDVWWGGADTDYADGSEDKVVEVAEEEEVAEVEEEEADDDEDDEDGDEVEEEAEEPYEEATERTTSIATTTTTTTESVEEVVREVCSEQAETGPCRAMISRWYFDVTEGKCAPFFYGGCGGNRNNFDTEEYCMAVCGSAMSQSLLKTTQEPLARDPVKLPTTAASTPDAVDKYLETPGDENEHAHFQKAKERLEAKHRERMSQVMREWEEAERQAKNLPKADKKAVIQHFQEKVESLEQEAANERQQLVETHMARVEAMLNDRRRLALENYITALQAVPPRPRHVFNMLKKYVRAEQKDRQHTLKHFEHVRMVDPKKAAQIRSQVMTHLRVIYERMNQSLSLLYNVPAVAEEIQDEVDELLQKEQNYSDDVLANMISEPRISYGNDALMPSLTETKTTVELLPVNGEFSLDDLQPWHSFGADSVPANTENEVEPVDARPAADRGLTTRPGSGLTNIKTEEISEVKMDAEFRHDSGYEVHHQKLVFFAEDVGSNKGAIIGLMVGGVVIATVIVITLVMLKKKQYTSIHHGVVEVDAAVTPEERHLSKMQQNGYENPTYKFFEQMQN
In short: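 Thioflavin T fluorometric assay of Aβ1-42 self-aggregation, with inhibitor and Aβ42 both at 50 (equimolar). Samples dissolved in DMSO. Result given as % inhibition, mean of two independent experiments each run in triplicate.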

Acetylcholinesterase [20] = target: Acetylcholinesterase (Electrophorus electricus, UniProt O42275); assay: Inhibition of electric eel AChE using acetylthiocholine iodide as substrate preincubated for 10 mins followed by substrate addition and measured for 10 mins by Ellman's method
Acetylcholinesterase (Electrophorus electricus, UniProt O42275), sequence (O42275 whole entry): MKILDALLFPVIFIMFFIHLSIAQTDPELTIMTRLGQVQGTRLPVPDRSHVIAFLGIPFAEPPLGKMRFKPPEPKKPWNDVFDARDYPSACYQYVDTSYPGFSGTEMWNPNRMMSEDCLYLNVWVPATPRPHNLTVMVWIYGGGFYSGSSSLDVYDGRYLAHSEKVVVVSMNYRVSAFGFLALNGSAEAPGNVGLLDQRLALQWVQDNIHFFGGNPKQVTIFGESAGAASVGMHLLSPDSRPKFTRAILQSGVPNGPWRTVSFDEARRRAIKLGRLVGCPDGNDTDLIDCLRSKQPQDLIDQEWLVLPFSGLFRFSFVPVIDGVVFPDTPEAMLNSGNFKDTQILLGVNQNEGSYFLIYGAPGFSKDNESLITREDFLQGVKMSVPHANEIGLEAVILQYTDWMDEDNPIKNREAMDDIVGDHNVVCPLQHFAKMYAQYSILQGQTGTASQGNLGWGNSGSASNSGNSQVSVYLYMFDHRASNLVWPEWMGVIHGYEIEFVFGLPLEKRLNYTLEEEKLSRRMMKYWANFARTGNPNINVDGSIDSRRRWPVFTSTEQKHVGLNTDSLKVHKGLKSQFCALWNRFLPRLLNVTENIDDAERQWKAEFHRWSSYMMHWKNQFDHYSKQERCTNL

Acetylcholinesterase [21] = target: Acetylcholinesterase (Homo sapiens, UniProt P22303); assay: Inhibition of recombinant human AChE expressed in HEK293 cells using acetylthiocholine iodide as substrate preincubated for 10 mins followed by substrate addition and measured for 10 mins by Ellman's method
Acetylcholinesterase (Homo sapiens, UniProt P22303), sequence (P22303 whole entry): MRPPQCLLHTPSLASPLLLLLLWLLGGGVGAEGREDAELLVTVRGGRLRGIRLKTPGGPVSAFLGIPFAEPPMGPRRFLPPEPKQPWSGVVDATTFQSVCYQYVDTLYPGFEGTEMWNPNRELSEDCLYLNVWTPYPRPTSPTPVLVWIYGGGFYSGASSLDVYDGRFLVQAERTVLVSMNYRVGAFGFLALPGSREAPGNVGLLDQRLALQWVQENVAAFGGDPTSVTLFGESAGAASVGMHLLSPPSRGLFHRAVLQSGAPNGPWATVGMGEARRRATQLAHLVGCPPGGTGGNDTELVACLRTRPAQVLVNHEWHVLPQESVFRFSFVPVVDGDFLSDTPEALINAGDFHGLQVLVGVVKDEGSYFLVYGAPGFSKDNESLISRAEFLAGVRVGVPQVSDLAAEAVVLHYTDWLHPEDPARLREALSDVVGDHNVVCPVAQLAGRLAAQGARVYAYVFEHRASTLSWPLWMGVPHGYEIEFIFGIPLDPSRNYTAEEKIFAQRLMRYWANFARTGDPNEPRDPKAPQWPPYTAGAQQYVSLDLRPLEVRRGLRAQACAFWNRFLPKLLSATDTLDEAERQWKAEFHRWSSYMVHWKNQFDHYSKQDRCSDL

Structure (SMILES) | Activity (THP-1 [1]) | Activity (Homo sapiens [2]) | Activity (THP-1 [3]) | Activity (THP-1 [4]) | Activity (Homo sapiens [5]) | Activity (THP-1 [6]) | inhibition [7] | viability at 24 h, 1 µM [8] | Activity [9] | inhibition [10] | viability at 24 h, 0.1 µM [11] | viability at 24 h, 10 µM [12] | viability at 24 h, 10 µM [14] | Activity [15] | Activity [16] | Activity [18] | inhibition [19] | also measured
COc1cc2c(cc1OC)C(=O)C(CC1CCN(Cc3ccccc3)CC1)C2 (configuration not stated) | Active | 95.4% | Active | Active | 90.2% | Active | – | – | – | – | – | – | – | – | – | – | – | –
Cn1c(=O)sc2cc(NC(=O)CCCCN3CCC(c4ccccc4)CC3)ccc21 | Active | 98.4% | Active | Active | 81.5% | Active | 96% | 97.1% | 1.73% | 30% | 98.9% | 93.8% | 93.6% | <= 0.23% | 0.33% | 2.61 equiv | 55.6% | pIC50 (Cholinesterase [13]): 5.59; pIC50 (Cholinesterase [17]): 5.53
Cn1c(=O)sc2cc(C(=O)CCN3CCN(Cc4ccccc4)CC3)ccc21 | Active | – | Active | Active | – | Active | < 10% | 99.3% | 1.03% | 99% | 102% | 98.3% | 92.6% | 0.4% | 0.1% | 3.7 equiv | 57.5% | pIC50 (Acetylcholinesterase [20]): 6.47; pIC50 (Acetylcholinesterase [21]): 6.34
